Laboratory results: ChEMBL document CHEMBL5058577, “EUbOPEN Chemogenomics Library 2 (Multiplex)” (2022)

Test system: Fibroblast
Test: Multiplex assay against human fibroblast
Format: toxicity, cell-based
Method in brief: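 Values for tubulin, mitochondrial-mass and membrane-permeability phenotypes are per cents of cells with healthy nuclei. These cells were identified by CellPathfinder machine-learning gating of live cells that had been stained at seeding with Hoechst33342, BioTracker Green Microtubule Cytoskeleton Dye, MitoTracker Red and Annexin V Alexa Fluor 680 and imaged on a CQ1 microscope at 37°C and 5% CO2 after compound addition. The gating first set Hoechst high-intensity objects apart from normal cells, then split normal cells into healthy, pyknosed or fragmented nuclei, and pyknosed cells into mitotic or apoptotic.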

[1] = 12 h, 1 µM, compound concentration 1 uM, replicate 1
[2] = 12 h, 1 µM, compound concentration 1 uM, replicate 2
[3] = 12 h, 10 µM, compound concentration 10 uM, replicate 1
[4] = 12 h, 10 µM, compound concentration 10 uM, replicate 2
[5] = 24 h, 1 µM, compound concentration 1 uM, replicate 1
[6] = 24 h, 1 µM, compound concentration 1 uM, replicate 2
[7] = 24 h, 10 µM, compound concentration 10 uM, replicate 1
[8] = 24 h, 10 µM, compound concentration 10 uM, replicate 2
[9] = 48 h, 1 µM, compound concentration 1 uM, replicate 1
[10] = 48 h, 1 µM, compound concentration 1 uM, replicate 2
[11] = 48 h, 10 µM, compound concentration 10 uM, replicate 1
[12] = 48 h, 10 µM, compound concentration 10 uM, replicate 2

## Cc1nn(C)c2nc(NNC(=O)Nc3cc(Cl)nc(Cl)c3)cc(C(C)C)c12
[1]
  Population Apoptotic (%): 62%
  Population Fragmented Nuclei (%): 15%
  Population Healthy Nuclei (%): 68%
  Population Hoechst High Intensity Objects (%): 3%
  Population Membrane Permeable-Phenotype (%): 0%
  Population Mitochondria Different-Phenotype (%): 4%
  Population Mitotic Cells (%): 37%
  Population Normal (%): 96%
  Population Pyknosed Nuclei (%): 15%
  Population Tubulin-Different-Phenotype (%): 27%
  Total Cell Count: 178
[2]
  Population Apoptotic (%): 37%
  Population Fragmented Nuclei (%): 31%
  Population Healthy Nuclei (%): 53%
  Population Hoechst High Intensity Objects (%): 2%
  Population Mitochondria Different-Phenotype (%): 7%
  Population Mitotic Cells (%): 62%
  Population Normal (%): 97%
  Population Tubulin-Different-Phenotype (%): 46%
  Total Cell Count: 179
[3]
  Population Apoptotic (%): 53%
  Population Fragmented Nuclei (%): 12%
  Population Healthy Nuclei (%): 63%
  Population Hoechst High Intensity Objects (%): 3%
  Population Membrane Permeable-Phenotype (%): 2%
  Population Mitochondria Different-Phenotype (%): 15%
  Population Mitotic Cells (%): 46%
  Population Normal (%): 96%
  Population Pyknosed Nuclei (%): 23%
  Population Tubulin-Different-Phenotype (%): 89%
  Total Cell Count: 139
[4]
  Population Apoptotic (%): 21%
  Population Fragmented Nuclei (%): 33%
  Population Healthy Nuclei (%): 56%
  Population Hoechst High Intensity Objects (%): 7%
  Population Membrane Permeable-Phenotype (%): 5%
  Population Mitochondria Different-Phenotype (%): 6%
  Population Mitotic Cells (%): 78%
  Population Normal (%): 92%
  Population Pyknosed Nuclei (%): 10%
  Total Cell Count: 140
[5]
  Population Apoptotic (%): 59%
  Population Fragmented Nuclei (%): 18%
  Population Healthy Nuclei (%): 68%
  Population Hoechst High Intensity Objects (%): 1%
  Population Membrane Permeable-Phenotype (%): 1%
  Population Mitochondria Different-Phenotype (%): 3%
  Population Mitotic Cells (%): 40%
  Population Normal (%): 98%
  Population Pyknosed Nuclei (%): 12%
  Population Tubulin-Different-Phenotype (%): 29%
  Total Cell Count: 176
[6]
  Population Apoptotic (%): 62%
  Population Fragmented Nuclei (%): 21%
  Population Hoechst High Intensity Objects (%): 2%
  Population Membrane Permeable-Phenotype (%): 2%
  Population Mitochondria Different-Phenotype (%): 6%
  Population Mitotic Cells (%): 37%
  Population Normal (%): 97%
  Population Pyknosed Nuclei (%): 9%
  Population Tubulin-Different-Phenotype (%): 50%
  Total Cell Count: 174
[7]
  Population Apoptotic (%): 52%
  Population Fragmented Nuclei (%): 12%
  Population Healthy Nuclei (%): 69%
  Population Hoechst High Intensity Objects (%): 4%
  Population Membrane Permeable-Phenotype (%): 1%
  Population Mitochondria Different-Phenotype (%): 22%
  Population Mitotic Cells (%): 47%
  Population Normal (%): 95%
  Population Pyknosed Nuclei (%): 18%
  Population Tubulin-Different-Phenotype (%): 95%
  Total Cell Count: 130
[8]
  Population Apoptotic (%): 25%
  Population Fragmented Nuclei (%): 28%
  Population Healthy Nuclei (%): 61%
  Population Hoechst High Intensity Objects (%): 8%
  Population Membrane Permeable-Phenotype (%): 0%
  Population Mitochondria Different-Phenotype (%): 6%
  Population Mitotic Cells (%): 75%
  Population Normal (%): 91%
  Population Pyknosed Nuclei (%): 9%
  Population Tubulin-Different-Phenotype (%): 89%
  Total Cell Count: 132
[9]
  Population Apoptotic (%): 71%
  Population Fragmented Nuclei (%): 18%
  Population Healthy Nuclei (%): 73%
  Population Hoechst High Intensity Objects (%): 1%
  Population Membrane Permeable-Phenotype (%): 1%
  Population Mitochondria Different-Phenotype (%): 2%
  Population Mitotic Cells (%): 28%
  Population Normal (%): 98%
  Population Pyknosed Nuclei (%): 7%
  Population Tubulin-Different-Phenotype (%): 30%
  Total Cell Count: 188
[10]
  Population Apoptotic (%): 57%
  Population Fragmented Nuclei (%): 34%
  Population Healthy Nuclei (%): 62%
  Population Hoechst High Intensity Objects (%): 2%
  Population Membrane Permeable-Phenotype (%): 2%
  Population Mitotic Cells (%): 42%
  Population Normal (%): 97%
  Population Pyknosed Nuclei (%): 3%
  Population Tubulin-Different-Phenotype (%): 36%
  Total Cell Count: 184
[11]
  Population Apoptotic (%): 93%
  Population Fragmented Nuclei (%): 16%
  Population Healthy Nuclei (%): 70%
  Population Hoechst High Intensity Objects (%): 8%
  Population Membrane Permeable-Phenotype (%): 2%
  Population Mitochondria Different-Phenotype (%): 31%
  Population Mitotic Cells (%): 6%
  Population Normal (%): 91%
  Population Pyknosed Nuclei (%): 13%
  Population Tubulin-Different-Phenotype (%): 96%
  Total Cell Count: 129
[12]
  Population Apoptotic (%): 62%
  Population Fragmented Nuclei (%): 38%
  Population Healthy Nuclei (%): 56%
  Population Hoechst High Intensity Objects (%): 3%
  Population Mitochondria Different-Phenotype (%): 5%
  Population Mitotic Cells (%): 37%
  Population Normal (%): 96%
  Population Pyknosed Nuclei (%): 5%
  Population Tubulin-Different-Phenotype (%): 85%
  Total Cell Count: 155

## CN1CCN(c2ccc(Nc3c4ccccc4nc4ccccc34)cc2)CC1.Cl.Cl.O
[1]
  Population Apoptotic (%): 47%
  Population Fragmented Nuclei (%): 15%
  Population Healthy Nuclei (%): 69%
  Population Hoechst High Intensity Objects (%): 1%
  Population Membrane Permeable-Phenotype (%): 0%
  Population Mitochondria Different-Phenotype (%): 3%
  Population Mitotic Cells (%): 52%
  Population Normal (%): 98%
  Population Pyknosed Nuclei (%): 14%
  Population Tubulin-Different-Phenotype (%): 23%
  Total Cell Count: 135
[2]
  Population Apoptotic (%): 44%
  Population Fragmented Nuclei (%): 28%
  Population Healthy Nuclei (%): 56%
  Population Membrane Permeable-Phenotype (%): 5%
  Population Mitochondria Different-Phenotype (%): 5%
  Population Mitotic Cells (%): 56%
  Population Pyknosed Nuclei (%): 15%
  Population Tubulin-Different-Phenotype (%): 34%
  Total Cell Count: 160
[3]
  Population Apoptotic (%): 91%
  Population Fragmented Nuclei (%): 42%
  Population Healthy Nuclei (%): 49%
  Population Hoechst High Intensity Objects (%): 8%
  Population Membrane Permeable-Phenotype (%): 0%
  Population Mitochondria Different-Phenotype (%): 47%
  Population Mitotic Cells (%): 8%
  Population Normal (%): 91%
  Population Pyknosed Nuclei (%): 8%
  Population Tubulin-Different-Phenotype (%): 90%
  Total Cell Count: 158
[4]
  Population Apoptotic (%): 66%
  Population Fragmented Nuclei (%): 65%
  Population Healthy Nuclei (%): 29%
  Population Hoechst High Intensity Objects (%): 16%
  Population Membrane Permeable-Phenotype (%): 4%
  Population Mitochondria Different-Phenotype (%): 13%
  Population Mitotic Cells (%): 33%
  Population Normal (%): 83%
  Population Pyknosed Nuclei (%): 4%
  Population Tubulin-Different-Phenotype (%): 79%
  Total Cell Count: 177
[5]
  Population Apoptotic (%): 70%
  Population Fragmented Nuclei (%): 21%
  Population Healthy Nuclei (%): 65%
  Population Hoechst High Intensity Objects (%): 0%
  Population Membrane Permeable-Phenotype (%): 0%
  Population Mitochondria Different-Phenotype (%): 2%
  Population Mitotic Cells (%): 29%
  Population Normal (%): 99%
  Population Pyknosed Nuclei (%): 12%
  Population Tubulin-Different-Phenotype (%): 12%
  Total Cell Count: 139
[6]
  Population Apoptotic (%): 60%
  Population Fragmented Nuclei (%): 29%
  Population Healthy Nuclei (%): 57%
  Population Membrane Permeable-Phenotype (%): 3%
  Population Mitochondria Different-Phenotype (%): 7%
  Population Mitotic Cells (%): 40%
  Population Normal (%): 100%
  Population Tubulin-Different-Phenotype (%): 39%
  Total Cell Count: 155
[7]
  Population Apoptotic (%): 77%
  Population Fragmented Nuclei (%): 47%
  Population Healthy Nuclei (%): 39%
  Population Hoechst High Intensity Objects (%): 16%
  Population Membrane Permeable-Phenotype (%): 1%
  Population Mitochondria Different-Phenotype (%): 66%
  Population Mitotic Cells (%): 22%
  Population Normal (%): 83%
  Population Pyknosed Nuclei (%): 12%
  Population Tubulin-Different-Phenotype (%): 94%
  Total Cell Count: 206
[8]
  Population Apoptotic (%): 60%
  Population Fragmented Nuclei (%): 69%
  Population Healthy Nuclei (%): 27%
  Population Hoechst High Intensity Objects (%): 21%
  Population Membrane Permeable-Phenotype (%): 6%
  Population Mitochondria Different-Phenotype (%): 34%
  Population Mitotic Cells (%): 40%
  Population Normal (%): 78%
  Population Pyknosed Nuclei (%): 3%
  Population Tubulin-Different-Phenotype (%): 84%
  Total Cell Count: 205
[9]
  Population Apoptotic (%): 66%
  Population Fragmented Nuclei (%): 23%
  Population Healthy Nuclei (%): 70%
  Population Hoechst High Intensity Objects (%): 1%
  Population Membrane Permeable-Phenotype (%): 0%
  Population Mitochondria Different-Phenotype (%): 4%
  Population Mitotic Cells (%): 33%
  Population Normal (%): 98%
  Population Pyknosed Nuclei (%): 6%
  Population Tubulin-Different-Phenotype (%): 26%
  Total Cell Count: 144
[10]
  Population Apoptotic (%): 55%
  Population Fragmented Nuclei (%): 25%
  Population Healthy Nuclei (%): 68%
  Population Membrane Permeable-Phenotype (%): 1%
  Population Mitotic Cells (%): 44%
  Population Pyknosed Nuclei (%): 5%
  Total Cell Count: 157
[11]
  Population Apoptotic (%): 68%
  Population Fragmented Nuclei (%): 71%
  Population Healthy Nuclei (%): 15%
  Population Hoechst High Intensity Objects (%): 45%
  Population Membrane Permeable-Phenotype (%): 15%
  Population Mitochondria Different-Phenotype (%): 30%
  Population Mitotic Cells (%): 31%
  Population Normal (%): 54%
  Population Pyknosed Nuclei (%): 12%
  Population Tubulin-Different-Phenotype (%): 25%
  Total Cell Count: 235
[12]
  Population Apoptotic (%): 0%
  Population Fragmented Nuclei (%): 88%
  Population Healthy Nuclei (%): 11%
  Population Hoechst High Intensity Objects (%): 38%
  Population Membrane Permeable-Phenotype (%): 25%
  Population Mitochondria Different-Phenotype (%): 12%
  Population Mitotic Cells (%): 0%
  Population Normal (%): 61%
  Population Pyknosed Nuclei (%): 0%
  Population Tubulin-Different-Phenotype (%): 56%
  Total Cell Count: 236
